{"data": "Measurements collected from several papers", "target": "Activin receptor type-1B (ACVR1B, Homo sapiens, UniProt P36896)", "One construct used (P36896 24-505)": "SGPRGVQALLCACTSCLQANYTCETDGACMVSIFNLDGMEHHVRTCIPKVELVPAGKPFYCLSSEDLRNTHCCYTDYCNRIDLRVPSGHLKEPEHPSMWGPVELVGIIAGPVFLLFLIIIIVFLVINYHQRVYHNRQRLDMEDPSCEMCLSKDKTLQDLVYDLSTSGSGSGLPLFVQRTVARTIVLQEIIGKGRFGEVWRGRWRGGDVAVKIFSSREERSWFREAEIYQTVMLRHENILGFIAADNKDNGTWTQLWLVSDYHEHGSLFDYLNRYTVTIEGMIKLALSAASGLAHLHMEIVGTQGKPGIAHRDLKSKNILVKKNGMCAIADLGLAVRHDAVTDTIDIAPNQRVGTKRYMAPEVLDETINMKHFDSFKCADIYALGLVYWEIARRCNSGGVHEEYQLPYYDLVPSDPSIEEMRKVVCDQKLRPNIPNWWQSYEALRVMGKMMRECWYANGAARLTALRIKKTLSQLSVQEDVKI", "note": "Protocols differ between the studies behind these lines."}
{"Structure (SMILES)": "CC(=O)C1=C(C)N(c2cccc(C(F)(F)F)c2)C(=O)N[C@@H]1c1ccc(C#N)nc1", "test": "cell-free assay, competition with immobilised ligand", "conditions": "1 µM", "remaining binding [%]": 100}
{"Structure (SMILES)": "C[C@@H]1CCN(c2nccc(-c3cnn4ncccc34)n2)C1", "test": "binding", "conditions": "1 µM", "remaining binding [%]": 76}
{"Structure (SMILES)": "Cc1cnc(Nc2ccc(C(=O)N3CCC(N4CCCC4)CC3)cc2)nc1-c1cc2ccccc2s1", "test": "binding, competition with immobilised ligand", "conditions": "1 µM", "remaining binding [%]": 33}
{"Structure (SMILES)": "O=C(NS(=O)(=O)c1ccc(NCC2CCOCC2)c([N+](=O)[O-])c1)c1ccc(N2CCN(Cc3ccc(C(F)(F)F)cc3-c3ccc(Cl)cc3)CC2)cc1Oc1cnc2[nH]ccc2c1", "test": "cell-free assay, competition with immobilised ligand", "conditions": "1 µM", "remaining binding [%]": 59}
{"Structure (SMILES)": "F[C@@H]1CCN(c2nccc(-c3cnn4ncccc34)n2)C1", "test": "binding", "conditions": "1 µM", "remaining binding [%]": 100}
{"Structure (SMILES)": "COc1ccc2c(c1)O[C@@H](c1ccc(OC)c(OC)c1)C[C@H]2NC(=O)C1(c2ccc3c(c2)OC(F)(F)O3)CC1", "test": "cell-free assay, competition with immobilised ligand", "conditions": "1 µM", "remaining binding [%]": 67}
{"Structure (SMILES)": "O=C(NCCCN1CCOCC1)c1ccc(Nc2ncc(Cl)c(-c3ccc(Cl)s3)n2)cc1", "test": "binding, competition with immobilised ligand", "conditions": "1 µM", "remaining binding [%]": 59}
{"Structure (SMILES)": "O=C(Nc1cnc(Oc2ccc(F)cc2)nc1)N1CCc2ncccc2[C@@H]1c1ccc(F)cc1", "test": "cell-free assay, competition with immobilised ligand", "conditions": "1 µM", "remaining binding [%]": 100}
{"Structure (SMILES)": "C[C@@H]1CN(c2ccc3ncc(-c4ccc5[nH]nc(C6CC6)c5c4)n3n2)C[C@H](C)O1", "test": "binding, competition with immobilised ligand", "conditions": "0.5 µM", "remaining binding [%]": 100}
{"Structure (SMILES)": "COc1ncc2cc3ccccc3nc2c1C#N", "test": "cell-free assay, competition with immobilised ligand", "conditions": "5 µM", "remaining binding [%]": 88}
{"Structure (SMILES)": "CC(C)CC(=O)N1CCc2nc(-c3ccc(Br)cc3)nc(N(C)Cc3ccccc3)c2C1", "test": "cell-free assay, competition with immobilised ligand", "conditions": "0.1 µM", "remaining binding [%]": 89}
{"Structure (SMILES)": "C=CC(=O)N1CCC(C(=O)NCC(=O)N2CCN(c3nc(-c4cnc(N)nc4C(F)F)nc(N4CCOCC4)n3)CC2)CC1", "test": "binding, competition with immobilised ligand", "conditions": "1 µM", "remaining binding [%]": 82}
{"Structure (SMILES)": "CS(=O)(=O)NCC[C@H](NC(=O)c1cncc2c1cnn2-c1ccc(F)cc1)c1ccnc(S(C)(=O)=O)c1", "test": "cell-free assay, competition with immobilised ligand", "conditions": "1 µM", "remaining binding [%]": 100}
{"Structure (SMILES)": "CN(c1nccc(-c2cnn3ncccc23)n1)C1CC1", "test": "binding", "conditions": "1 µM", "remaining binding [%]": 100}
{"Structure (SMILES)": "FC(F)(F)Oc1cccc(-c2cnc3ccc(-c4ccncc4)nn23)c1", "test": "cell-free assay, competition with immobilised ligand", "conditions": "5 µM", "remaining binding [%]": 85}
{"Structure (SMILES)": "Nc1ncc2c(n1)-c1c([nH]c3ccc(C#CC4CC4)cc13)CCCC2", "test": "binding, competition with immobilised ligand", "conditions": "1 µM", "remaining binding [%]": 89}
{"Structure (SMILES)": "O=C(c1ccc(Nc2nccc(-c3cc4ccccc4s3)n2)cc1)N1CCC(N2CCCC2)CC1", "test": "binding, competition with immobilised ligand", "conditions": "1 µM", "remaining binding [%]": 71}
{"Structure (SMILES)": "O=C(NCc1ncc(C(F)(F)F)cc1Cl)c1ccc2c(c1)C1(CCS(=O)(=O)CC1)[C@@H](C1CC1)N2S(=O)(=O)c1ccc(F)cc1", "test": "cell-free assay, competition with immobilised ligand", "conditions": "1 µM", "remaining binding [%]": 87}
{"Structure (SMILES)": "N[C@H]1CCN(c2nccc(-c3cnn4ncccc34)n2)C1", "test": "binding", "conditions": "1 µM", "remaining binding [%]": 77}
{"Structure (SMILES)": "c1cncc(-c2cccc(Nc3nccc(NC4CCCCC4)n3)c2)c1", "test": "binding, competition with immobilised ligand", "conditions": "10 µM", "remaining binding [%]": 75}
{"Structure (SMILES)": "CN(CCCC(F)(F)F)c1nccc(-c2cnn3ncccc23)n1", "test": "binding", "conditions": "1 µM", "remaining binding [%]": 96}
{"Structure (SMILES)": "COc1cnc(Nc2cccc(S(N)(=O)=O)c2)nc1N1CCN(c2ccccc2)C(=O)C1", "test": "binding, competition with immobilised ligand", "conditions": "1 µM", "remaining binding [%]": 100}
{"Structure (SMILES)": "Cc1nc(N2CC[C@@H](O)C2)ncc1-c1cc(C(F)(F)F)cc2[nH]ncc12", "test": "cell-free assay, competition with immobilised ligand", "conditions": "1 µM", "remaining binding [%]": 100}
{"Structure (SMILES)": "CN(C)c1nccc(-c2cnn3ncccc23)n1", "test": "binding", "conditions": "1 µM", "remaining binding [%]": 96}
{"Structure (SMILES)": "O=C(NCC1CCOCC1)c1n[nH]cc1NC(=O)c1c(F)cccc1F", "test": "binding, competition with immobilised ligand", "conditions": "1 µM", "remaining binding [%]": 100}
